Laboratory results: ChEMBL document CHEMBL1949633, “Novel morpholine ketone analogs as potent histamine H3 receptor inverse agonists with wake activity” (Bioorg Med Chem Lett, 2012)
pIC50, pKi: −log10 of the molar value. Blank lines part the entries; values can stand above or below the compound they belong to. Active and inactive are the calls of the source. The calls are words filed in the database; no cut-off is given here.

How the values were obtained:
Histamine H3 receptor [1] = biological target: Histamine H3 receptor (Rattus norvegicus, UniProt Q9QYN8); experiment: Displacement of [3H]NAMH from rat histamine H3 receptor
Sequence of Histamine H3 receptor (Rattus norvegicus, UniProt Q9QYN8) (Q9QYN8 whole entry): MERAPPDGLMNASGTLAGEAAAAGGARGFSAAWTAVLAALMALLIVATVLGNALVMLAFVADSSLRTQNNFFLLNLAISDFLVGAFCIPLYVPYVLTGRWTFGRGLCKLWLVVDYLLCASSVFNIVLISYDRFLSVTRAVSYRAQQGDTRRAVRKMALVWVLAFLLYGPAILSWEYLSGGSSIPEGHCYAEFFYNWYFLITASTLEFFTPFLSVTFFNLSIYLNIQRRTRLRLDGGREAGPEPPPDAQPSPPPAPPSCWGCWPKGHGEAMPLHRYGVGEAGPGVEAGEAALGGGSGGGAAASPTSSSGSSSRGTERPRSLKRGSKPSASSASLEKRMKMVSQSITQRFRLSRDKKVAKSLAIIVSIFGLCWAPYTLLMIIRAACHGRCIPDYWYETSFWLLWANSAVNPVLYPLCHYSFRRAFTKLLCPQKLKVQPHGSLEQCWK
Outline: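 Radioligand binding with [3H]NAMH in membranes from cells transfected with human or rat H3 receptor. Ki values averaged from at least two determinations; assay-to-assay variation typically within 2.5-fold.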

Histamine H3 receptor [2] = biological target: Histamine H3 receptor (Homo sapiens, UniProt Q9Y5N1); experiment: Displacement of [3H]NAMH from human histamine H3 receptor
Sequence of Histamine H3 receptor (Homo sapiens, UniProt Q9Y5N1) (Q9Y5N1 whole entry): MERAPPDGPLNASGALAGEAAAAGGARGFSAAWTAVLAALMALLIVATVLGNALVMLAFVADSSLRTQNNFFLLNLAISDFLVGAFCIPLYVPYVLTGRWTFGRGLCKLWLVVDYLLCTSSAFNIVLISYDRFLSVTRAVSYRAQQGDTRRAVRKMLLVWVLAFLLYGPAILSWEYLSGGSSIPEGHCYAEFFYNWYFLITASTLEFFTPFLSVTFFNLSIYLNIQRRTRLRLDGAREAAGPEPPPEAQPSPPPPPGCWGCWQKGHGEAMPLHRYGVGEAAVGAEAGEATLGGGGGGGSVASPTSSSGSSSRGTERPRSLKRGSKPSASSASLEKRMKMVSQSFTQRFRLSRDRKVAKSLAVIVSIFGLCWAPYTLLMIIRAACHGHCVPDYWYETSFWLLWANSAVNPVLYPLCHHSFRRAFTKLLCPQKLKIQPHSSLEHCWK

[3] = Half life in rat liver microsomes; type: ADME, Microsome
[4] = Half life in mouse liver microsomes; type: ADME, Microsome
[5] = Half life in human liver microsomes; type: ADME, Microsome
[6] = Half life in dog liver microsomes; type: ADME, Canis lupus familiaris, Microsome
[7] = Drug uptake in rat brain at 10 mg/kg, ip measured after 4 hrs; type: ADME, organism-based; design: dose 10 mg/kg, route intraperitoneal; conditions: read-out: Drug uptake
Outline: (§1)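 Male-unspecified rats dosed 10 mg/kg ip in 0.5% methylcellulose, 0.2% Tween 80 in water; brain concentration (ng/g) measured at 1, 4, 6 and 24 h post dose. Brain-to-plasma ratio taken at 1 h.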

Brain = experiment: Drug uptake in rat brain at 10 mg/kg, ip measured after 24 hrs; type: ADME, organism-based; design: dose 10 mg/kg, route intraperitoneal; conditions: in vivo; outline: as §1
[8] = Drug uptake in rat brain at 10 mg/kg, ip measured after 6 hrs; type: ADME, organism-based; design: dose 10 mg/kg, route intraperitoneal; conditions: read-out: Drug uptake; outline: as §1
[9] = Drug uptake in rat brain at 10 mg/kg, ip measured after 1 hr; type: ADME, organism-based; design: dose 10 mg/kg, route intraperitoneal; conditions: read-out: Drug uptake; outline: as §1
Rattus norvegicus [10] = experiment: AUC (0 to 6 hrs) in rat at 5 mg/kg, po; type: ADME, organism-based, Plasma; design: time < 6 hr, dose 5 mg/kg, route oral; conditions: in vivo
[11] = biological target: Sigma non-opioid intracellular receptor 1 (Homo sapiens) (UniProt Q99720); experiment: Inhibition of human sigma 1 receptor at 10 uM
Sequence of Sigma non-opioid intracellular receptor 1 (Homo sapiens) (Q99720 whole entry): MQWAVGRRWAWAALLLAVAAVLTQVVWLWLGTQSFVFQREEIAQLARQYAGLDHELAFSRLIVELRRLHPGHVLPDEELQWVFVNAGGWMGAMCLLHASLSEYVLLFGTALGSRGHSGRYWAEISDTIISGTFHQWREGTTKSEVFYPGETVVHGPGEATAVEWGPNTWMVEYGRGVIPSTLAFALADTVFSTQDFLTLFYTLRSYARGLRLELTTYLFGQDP
Outline: (§2)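 Selectivity panel of 70 GPCRs, ion channels and enzymes run by a contract screening service; percent inhibition at 10 µM test concentration.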

Rattus norvegicus [12] = experiment: Effect on sleep-awake cycle in EEG/EMG Sprague-Dawley rat model assessed as increase in EEG theta range at 30 to 60 mg/kg, ip after 1 hr; type: functional; conditions: dose mg/kg 30-60; route intraperitoneal
Outline: (§3)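 Male Sprague Dawley rats were surgically implanted for chronic EEG and EMG recording and dosed ip at 10, 30 or 60 mg/kg or with vehicle. Line 2 is read as cumulative time awake over 4 h post-dose (4 h AUC), or percent time awake. Line 1 is theta-range EEG power (~6–9 Hz, FFT amplitude) at 1 h. n = 7-8/group; Dunnett's test versus vehicle.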

Rattus norvegicus [13] = experiment: Effect on sleep-awake cycle in ip dosed EEG/EMG Sprague-Dawley rat model assessed as wake promotion time at 60 mg/kg, ip (reference value: 101 +/- 7 mins); type: functional; conditions: route intraperitoneal
Cytochrome P450 2C19 = Cytochrome P450 2C19 (Homo sapiens, UniProt P33261); experiment: Inhibition of CYP2C19; type: ADME
Sequence of Cytochrome P450 2C19 (P33261 whole entry): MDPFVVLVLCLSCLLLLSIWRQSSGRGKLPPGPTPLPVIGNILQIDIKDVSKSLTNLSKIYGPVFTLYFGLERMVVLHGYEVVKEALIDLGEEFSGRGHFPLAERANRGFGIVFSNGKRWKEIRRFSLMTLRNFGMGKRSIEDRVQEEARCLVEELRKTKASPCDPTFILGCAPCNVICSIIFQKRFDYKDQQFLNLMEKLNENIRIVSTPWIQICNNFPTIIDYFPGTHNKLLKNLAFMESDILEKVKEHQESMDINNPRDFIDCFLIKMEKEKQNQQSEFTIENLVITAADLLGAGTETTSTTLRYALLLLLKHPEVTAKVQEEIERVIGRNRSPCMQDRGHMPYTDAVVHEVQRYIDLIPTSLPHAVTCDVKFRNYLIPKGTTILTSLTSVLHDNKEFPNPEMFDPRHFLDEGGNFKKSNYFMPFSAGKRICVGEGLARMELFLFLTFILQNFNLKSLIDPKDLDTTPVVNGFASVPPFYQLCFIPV

Cytochrome P450 2D6 = Cytochrome P450 2D6 (Homo sapiens, UniProt P10635); experiment: Inhibition of CYP2D6; type: ADME
Sequence of Cytochrome P450 2D6 (P10635 whole entry): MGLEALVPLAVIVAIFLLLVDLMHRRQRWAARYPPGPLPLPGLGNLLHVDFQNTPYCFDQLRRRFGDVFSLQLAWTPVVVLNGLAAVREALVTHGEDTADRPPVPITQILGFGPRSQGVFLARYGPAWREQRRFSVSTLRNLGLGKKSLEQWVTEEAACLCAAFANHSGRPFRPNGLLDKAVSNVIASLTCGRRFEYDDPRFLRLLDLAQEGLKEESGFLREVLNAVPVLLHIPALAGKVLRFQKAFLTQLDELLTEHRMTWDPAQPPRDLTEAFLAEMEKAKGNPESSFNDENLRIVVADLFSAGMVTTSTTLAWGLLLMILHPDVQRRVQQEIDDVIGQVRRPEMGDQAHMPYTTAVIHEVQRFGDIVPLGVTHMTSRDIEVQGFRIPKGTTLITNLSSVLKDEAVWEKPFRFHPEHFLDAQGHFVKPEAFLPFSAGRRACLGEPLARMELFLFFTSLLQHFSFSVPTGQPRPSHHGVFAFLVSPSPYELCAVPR

Rattus norvegicus [14] = experiment: Effect on sleep-awake cycle in EEG/EMG Sprague-Dawley rat model assessed as wake promotion at 60 mg/kg, ip after 4 hrs; type: functional; conditions: route intraperitoneal
Cytochrome P450 3A4 = Cytochrome P450 3A4 (Homo sapiens, UniProt P08684); experiment: Inhibition of CYP3A4; type: ADME
Sequence of Cytochrome P450 3A4 (P08684 whole entry): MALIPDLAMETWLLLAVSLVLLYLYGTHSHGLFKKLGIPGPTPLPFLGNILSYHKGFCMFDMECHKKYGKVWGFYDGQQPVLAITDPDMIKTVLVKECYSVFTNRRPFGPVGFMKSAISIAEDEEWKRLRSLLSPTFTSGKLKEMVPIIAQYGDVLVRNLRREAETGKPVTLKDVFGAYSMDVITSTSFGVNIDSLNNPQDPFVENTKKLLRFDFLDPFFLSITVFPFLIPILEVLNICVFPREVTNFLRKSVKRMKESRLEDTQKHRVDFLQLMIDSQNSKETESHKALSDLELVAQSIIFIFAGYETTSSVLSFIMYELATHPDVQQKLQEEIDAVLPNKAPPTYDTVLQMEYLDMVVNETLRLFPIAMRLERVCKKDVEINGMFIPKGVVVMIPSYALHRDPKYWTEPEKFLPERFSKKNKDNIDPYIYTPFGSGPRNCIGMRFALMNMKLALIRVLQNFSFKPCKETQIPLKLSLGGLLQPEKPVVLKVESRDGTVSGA

Rattus norvegicus [15] = experiment: Effect on sleep-awake cycle in EEG/EMG Sprague-Dawley rat model assessed as sleep rebound at 10 to 60 mg/kg, ip up to 22 hrs; type: functional, organism-based
Rattus norvegicus [16] = experiment: Effect on sleep-awake cycle in EEG/EMG Sprague-Dawley rat model assessed as increase in rapid eye movement sleep at 60 mg/kg, ip after 4 hrs; type: functional, organism-based; design: dose 60 mg/kg
Cytochrome P450 2C9 = Cytochrome P450 2C9 (Homo sapiens, UniProt P11712); experiment: Inhibition of CYP2C9; type: ADME
Sequence of Cytochrome P450 2C9 (P11712 whole entry): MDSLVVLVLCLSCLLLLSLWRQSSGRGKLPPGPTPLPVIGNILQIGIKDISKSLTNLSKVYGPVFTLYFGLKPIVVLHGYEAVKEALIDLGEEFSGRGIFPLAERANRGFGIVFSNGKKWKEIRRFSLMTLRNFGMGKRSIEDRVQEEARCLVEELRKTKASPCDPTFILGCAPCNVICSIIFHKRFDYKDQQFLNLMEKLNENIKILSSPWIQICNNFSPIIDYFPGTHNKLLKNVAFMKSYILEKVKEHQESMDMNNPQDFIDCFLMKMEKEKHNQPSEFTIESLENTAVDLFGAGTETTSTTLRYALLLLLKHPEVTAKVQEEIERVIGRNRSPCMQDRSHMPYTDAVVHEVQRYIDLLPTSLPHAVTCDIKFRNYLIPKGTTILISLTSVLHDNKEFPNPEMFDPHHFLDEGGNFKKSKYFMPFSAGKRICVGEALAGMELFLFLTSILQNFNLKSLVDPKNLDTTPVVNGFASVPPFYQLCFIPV

Rattus norvegicus [17] = experiment: Effect on sleep-awake cycle in EEG/EMG Sprague-Dawley rat model assessed as wake promotion at 60 mg/kg, ip after 4 hrs relative to control; type: functional; conditions: route intraperitoneal; outline: as §3
Rattus norvegicus [18] = experiment: Effect on sleep-awake cycle in ip dosed EEG/EMG Sprague-Dawley rat model assessed as wake promotion time at 10 mg/kg, ip (reference value: 101 +/- 7 mins); type: functional; conditions: route intraperitoneal
[19] = Oral bioavailability in rat at 5 mg/kg; type: ADME, organism-based; conditions: in vivo
Outline: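 Rats received 5 mg/kg po in 50% Tween 80, 40% propylene carbonate and 10% propylene glycol. The iv comparison dose was formulated in 3% DMSO, 30% solutol and 67% phosphate-buffered saline.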

Rattus norvegicus [20] = experiment: Effect on sleep-awake cycle in EEG/EMG Sprague-Dawley rat model assessed as change in EEG theta frequency at 30 to 60 mg/kg, ip after 1 hr; type: functional, organism-based
[21] = Ratio of drug uptake in rat brain to plasma at 10 mg/kg, ip measured after 1 hr; type: ADME, organism-based; design: dose 10 mg/kg, route intraperitoneal; conditions: read-out: BPR; outline: as §1
Rattus norvegicus [22] = experiment: Effect on sleep-awake cycle in EEG/EMG Sprague-Dawley rat model assessed as increase in slow-wave sleep at 60 mg/kg, ip after 4 hrs; type: functional, organism-based; design: dose 60 mg/kg
Rattus norvegicus [23] = experiment: Effect on sleep-awake cycle in ip dosed EEG/EMG Sprague-Dawley rat model assessed as wake promotion after 4 hrs; type: functional, organism-based
[24] = biological target: Nischarin (Rattus norvegicus) (UniProt Q4G017); experiment: Inhibition of rat imidazoline I2 receptor at 10 uM; outline: as §2
Sequence of Nischarin (Rattus norvegicus) (Q4G017 whole entry): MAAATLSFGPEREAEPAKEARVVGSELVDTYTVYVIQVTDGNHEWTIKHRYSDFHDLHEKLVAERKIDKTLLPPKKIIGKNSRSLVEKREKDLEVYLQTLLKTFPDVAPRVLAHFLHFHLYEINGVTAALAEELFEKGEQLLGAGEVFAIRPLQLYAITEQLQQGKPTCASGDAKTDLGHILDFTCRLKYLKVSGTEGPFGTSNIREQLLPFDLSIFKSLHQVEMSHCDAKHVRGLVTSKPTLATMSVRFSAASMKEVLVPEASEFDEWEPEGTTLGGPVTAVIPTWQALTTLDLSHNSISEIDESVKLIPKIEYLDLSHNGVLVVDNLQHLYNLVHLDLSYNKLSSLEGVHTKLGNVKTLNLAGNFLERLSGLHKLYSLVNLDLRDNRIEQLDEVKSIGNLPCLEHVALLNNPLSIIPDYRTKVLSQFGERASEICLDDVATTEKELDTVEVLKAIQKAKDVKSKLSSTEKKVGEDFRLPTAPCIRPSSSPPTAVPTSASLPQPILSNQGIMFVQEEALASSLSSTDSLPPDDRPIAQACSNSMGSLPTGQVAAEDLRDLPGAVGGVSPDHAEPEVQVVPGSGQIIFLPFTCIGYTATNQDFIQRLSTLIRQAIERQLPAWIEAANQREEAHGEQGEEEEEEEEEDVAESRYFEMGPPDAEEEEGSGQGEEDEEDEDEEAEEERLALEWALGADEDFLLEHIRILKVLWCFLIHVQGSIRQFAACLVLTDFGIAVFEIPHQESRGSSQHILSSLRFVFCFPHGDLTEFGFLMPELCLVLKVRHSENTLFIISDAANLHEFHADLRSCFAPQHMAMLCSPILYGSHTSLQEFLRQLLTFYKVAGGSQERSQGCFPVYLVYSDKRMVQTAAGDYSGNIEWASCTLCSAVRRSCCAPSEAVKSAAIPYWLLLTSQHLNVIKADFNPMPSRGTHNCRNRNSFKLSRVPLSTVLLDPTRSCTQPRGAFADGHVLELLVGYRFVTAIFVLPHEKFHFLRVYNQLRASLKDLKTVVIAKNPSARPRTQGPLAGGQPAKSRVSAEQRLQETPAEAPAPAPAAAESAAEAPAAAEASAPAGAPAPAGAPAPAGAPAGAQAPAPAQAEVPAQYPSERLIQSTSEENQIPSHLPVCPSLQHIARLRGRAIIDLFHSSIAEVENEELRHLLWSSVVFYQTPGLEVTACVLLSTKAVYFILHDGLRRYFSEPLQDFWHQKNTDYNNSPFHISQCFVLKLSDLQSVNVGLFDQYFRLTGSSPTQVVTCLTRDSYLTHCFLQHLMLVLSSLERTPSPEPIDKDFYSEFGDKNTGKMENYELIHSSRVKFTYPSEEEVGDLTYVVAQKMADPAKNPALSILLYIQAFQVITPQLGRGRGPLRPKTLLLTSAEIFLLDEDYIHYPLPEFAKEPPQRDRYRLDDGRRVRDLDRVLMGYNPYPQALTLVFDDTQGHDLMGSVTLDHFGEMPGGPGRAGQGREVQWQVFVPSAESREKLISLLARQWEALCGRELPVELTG

Rattus norvegicus [25] = experiment: Effect on sleep-awake cycle in ip dosed EEG/EMG Sprague-Dawley rat model assessed as wake promotion time at 30 mg/kg, ip (reference value: 101 +/- 7 mins); type: functional; conditions: route intraperitoneal
Cytochrome P450 1A2 = biological target: T1, Cytochrome P450 1A2 (Homo sapiens, UniProt P05177); experiment: Inhibition of CYP1A2; type: ADME
T1 sequence (P05177 whole entry): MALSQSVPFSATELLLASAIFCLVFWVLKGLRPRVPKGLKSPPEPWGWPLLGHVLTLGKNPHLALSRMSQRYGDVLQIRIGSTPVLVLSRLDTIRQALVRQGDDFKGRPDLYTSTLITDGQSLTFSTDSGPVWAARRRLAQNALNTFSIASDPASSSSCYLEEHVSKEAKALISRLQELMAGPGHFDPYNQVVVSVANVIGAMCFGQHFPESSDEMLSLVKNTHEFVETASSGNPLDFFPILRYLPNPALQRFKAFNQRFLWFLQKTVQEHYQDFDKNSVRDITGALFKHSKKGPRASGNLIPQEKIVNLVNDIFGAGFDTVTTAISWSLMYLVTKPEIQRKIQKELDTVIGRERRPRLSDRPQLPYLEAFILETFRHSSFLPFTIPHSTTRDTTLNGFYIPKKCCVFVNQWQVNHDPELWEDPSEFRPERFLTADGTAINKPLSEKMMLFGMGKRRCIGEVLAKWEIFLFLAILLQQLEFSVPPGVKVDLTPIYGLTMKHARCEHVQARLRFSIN

Rattus norvegicus [26] = experiment: Effect on sleep-awake cycle in EEG/EMG Sprague-Dawley rat model assessed as increase in rapid eye movement sleep at 30 mg/kg, ip after 4 hrs; type: functional, organism-based; design: dose 30 mg/kg
Rattus norvegicus [27] = experiment: Effect on sleep-awake cycle in EEG/EMG Sprague-Dawley rat model assessed as increase in slow-wave sleep at 30 mg/kg, ip after 4 hrs; type: functional, organism-based; design: dose 30 mg/kg
[28] = Aqueous solubility of the compound at pH 7.4; type: physicochemical; conditions: aqueous medium
Rattus norvegicus [29] = experiment: Toxicity in EEG/EMG Sprague-Dawley rat model assessed as adverse EEG activity at 10 to 60 mg/kg, ip; type: organism-based; design: dose 10-60 mg/kg, route intraperitoneal; conditions: in vivo

pKi (Histamine H3 receptor [1]): < 5.52 | pKi (Histamine H3 receptor [2]): 5.93
SMILES: COC[C@H]1CCCN1CCCOc1ccc(C(=O)CN2CCOCC2)cc1

pKi (Histamine H3 receptor [1]): 6.36 | pKi (Histamine H3 receptor [2]): 7.18
SMILES: O=C(CN1CCOCC1)c1ccc(OCCCN2CCCCC2)cc1

pKi (Histamine H3 receptor [1]): 6.76 | pKi (Histamine H3 receptor [2]): 7.49
SMILES: O=C(CN1CCCCC1)c1ccc(OCCCN2CCCC2)cc1

pKi (Histamine H3 receptor [1]): 7.25 | concentration at 4 h [7]: 1610 ng/g | Drug uptake (Brain): Not Active | concentration at 6 h [8]: 955 ng/g | concentration at 1 h [9]: 3930 ng/g
SMILES: CC1CCCN1CCCOc1ccc(C(=O)CN2CCOCC2)cc1 (racemic)

pKi (Histamine H3 receptor [1]): 6.05
SMILES: C[C@H]1CCCN1CCCOc1ccc(C(=O)CN2CCOCC2)cc1

pKi (Histamine H3 receptor [1]): 6.61 | pKi (Histamine H3 receptor [2]): 7.72
SMILES: Cc1cc(OCCCN2CCC[C@H]2C)ccc1C(=O)CN1CCOCC1

The remaining lines, values behind:

SMILES: O=C(CN1CCOCC1)c1ccc(OCCCN2CCCC2)cc1
pKi (Histamine H3 receptor [1]): 6.23 | pKi (Histamine H3 receptor [2]): 6.97

SMILES: CC(C(=O)c1ccc(OCCCN2CCC[C@H]2C)cc1)N1CCOCC1 (stereo partly specified)
pKi (Histamine H3 receptor [1]): 6.98 | half-life [3]: > 40 min | half-life [4]: > 40 min | half-life [5]: > 40 min | half-life [6]: > 40 min | pKi (Histamine H3 receptor [2]): 8.10

SMILES: CC1(C)CCCN1CCCOc1ccc(C(=O)CN2CCOCC2)cc1
pKi (Histamine H3 receptor [1]): < 6.00 | pKi (Histamine H3 receptor [2]): < 6.00

SMILES: C[C@@H]1CN(CC(=O)c2ccc(OCCCN3CCC[C@H]3C)cc2)C[C@H](C)O1
pKi (Histamine H3 receptor [1]): 7.11 | pKi (Histamine H3 receptor [2]): 8.00

SMILES: C[C@@H]1CCCN1CCCOc1ccc(C(=O)C(C)(C)N2CCOCC2)cc1
pKi (Histamine H3 receptor [1]): 7.48 | half-life [3]: 9 min | half-life [4]: > 40 min | half-life [5]: 8 min | half-life [6]: 10 min | pKi (Histamine H3 receptor [2]): 8.05

SMILES: COC[C@@H]1CCCN1CCCOc1ccc(C(=O)CN2CCOCC2)cc1
pKi (Histamine H3 receptor [1]): < 5.52 | pKi (Histamine H3 receptor [2]): < 5.52

SMILES: C[C@@H]1CCCN1CCCOc1ccc(C(=O)CN2CCOCC2)cc1
pKi (Histamine H3 receptor [1]): 7.30 | AUC (Rattus norvegicus [10]): 109 ng·h/mL | inhibition [11]: 78% | fold change (FC) (Rattus norvegicus [12]): 2 | Time (Rattus norvegicus [13]): 222 min | pIC50 (Cytochrome P450 2C19): < 4.52 | pIC50 (Cytochrome P450 2D6): < 4.52 | Activity (Rattus norvegicus [14]): 93% | pIC50 (Cytochrome P450 3A4): < 4.52 | Activity (Rattus norvegicus [15]): inactive | Activity (Rattus norvegicus [16]): Active | pIC50 (Cytochrome P450 2C9): < 4.52 | fold change (FC) (Rattus norvegicus [17]): 2.2 | Time (Rattus norvegicus [18]): 118 min | bioavailability [19]: 14% | Activity (Rattus norvegicus [20]): inactive | Kp at 1 h [21]: 30.7 | Activity (Rattus norvegicus [22]): Active | Activity (Rattus norvegicus [23]): Dose-dependent effect | inhibition [24]: 67% | Time (Rattus norvegicus [25]): 163 min | pIC50 (Cytochrome P450 1A2): < 4.52 | Activity (Rattus norvegicus [26]): Active | Activity (Rattus norvegicus [27]): Active | concentration at 1 h [9]: 3770 ng/g | solubility [28]: > 145 µg/mL | Activity (Rattus norvegicus [29]): Non-toxic
